Data published in ChEMBL document CHEMBL4513216, “Probing the Open Global Health Chemical Diversity Library for Multistage-Active Starting Points for Next-Generation Antimalarials” (ACS Infect Dis, 2020).

Assay: Toxicity liver stage against HepG2, at 10uM
Type: cell-based
Parameters: test concentration 10 uM, cell line HepG2-A16-CD81EGFP
Settings: human, HepG2-A16-CD81EGFP cells; read-out: INHIBITION
In short: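 Uninfected HepG2-A16-CD81EGFP cells, 3 × 10^3 per well, 1536-well, plated on prespotted compound at 10 μM final, parasite-free screening media added to match infected plates; puromycin 10 μM positive, DMSO 0.5% negative; run in parallel with 48 h PbLuc assay at 37 °C, 5% CO2; viability by CellTiter-Glo luminescence, normalized to controls.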
`CN(C(=O)c1ccco1)c1nc2c(s1)CCCC2` showed a cytotoxicity at 10 µM of 13.7%.
Work on `O=C(NCc1cccnc1)[C@H]1CN2CCC1C[C@@H]2Cn1cc(CO)nn1` (some centres not stated) yielded a cytotoxicity at 10 µM of -0.843%.
`CN(C)C(=O)CO[C@H]1COCCN(C2CCOCC2)C1` gave a cytotoxicity at 10 µM of 3.64%.
`c1cnc2c(c1)nc1n2[C@@H](CNCc2nccs2)COC1` showed a cytotoxicity at 10 µM of -2.66%.
`CN(C)C(=O)c1cc2ncc(C(=O)NC3CCCC3)cc2n1C` gave a cytotoxicity at 10 µM of -2.63%.
With `Cc1cccc2c1ccn2CCC(=O)Nc1c2c(nn1C)CSC2` the cytotoxicity at 10 µM was 3.03%.
`Cn1cc(C2SCC(=O)Nc3c2c(=O)[nH]n3C2CCOCC2)cn1` (configuration not stated) showed a cytotoxicity at 10 µM of -0.348%.
Work on `O=C(NCCC(O)c1ccco1)c1ccccc1Br` (configuration not stated) yielded a cytotoxicity at 10 µM of 0.957%.
With `COc1ncccc1C(=O)NCCn1cnc(C)cc1=O` the cytotoxicity at 10 µM was -0.37%.
Molecule `COc1cccc2sc(N3CC(OC(C)=O)C3)nc12` has a cytotoxicity at 10 µM of -6.67%.
With `CN(C)CCN1C[C@@H]2OCCN(Cc3cnn(C)c3)[C@@H]2C1` the cytotoxicity at 10 µM was -140%.
Work on `CCS(=O)(=O)N1CCc2cc(C(=O)NC)c(NCC3CC3)nc2CC1` yielded a cytotoxicity at 10 µM of 1.88%.
For `Cn1cc(C2CC3(CCN(C(=O)c4ccsc4)CC3)NC2=O)cn1` (configuration not stated), the cytotoxicity at 10 µM was -3.7%.
For `O=C1CC(c2ccc(F)cc2)Cc2[nH]c(=O)c(C(=O)O)cc21` (configuration not stated), the cytotoxicity at 10 µM was -3.65%.
For `O=C1CC(c2ccc(C(=O)O)cc2)c2ncn(-c3ccc(Cl)cc3)c2N1` (configuration not stated), the cytotoxicity at 10 µM was -2.14%.
Molecule `Cc1ccc(-c2cc(C)nc(C3CCCN3S(C)(=O)=O)n2)cc1` (configuration not stated) has a cytotoxicity at 10 µM of -8.27%.
`COCCOCC(=O)N1C[C@@H]2CC[C@H](Oc3cccc(F)c3)[C@@H]2C1` gave a cytotoxicity at 10 µM of -26%.
`CN1CCCN(S(=O)(=O)c2cnn(C)c2)c2cc(Cl)ccc21` showed a cytotoxicity at 10 µM of 7.41%.
With `CCN(Cc1ccc(C#N)cc1F)C(=O)CN(C)CC(N)=O` the cytotoxicity at 10 µM was 7.52%.
Molecule `CC(Nc1c(F)cc(C#N)cc1F)c1cccc(S(N)(=O)=O)c1` (configuration not stated) has a cytotoxicity at 10 µM of -4.34%.
For `COC(=O)c1ccc(C(=O)NCc2ccco2)nc1`, the cytotoxicity at 10 µM was -3.73%.
Molecule `COC(=O)C1CN(Cc2cc(F)ccc2Br)CCO1` (configuration not stated) has a cytotoxicity at 10 µM of -5.51%.
Work on `Cc1ccc(CNc2ccn(CCC(N)=O)n2)c(Br)c1` yielded a cytotoxicity at 10 µM of -1.65%.
Work on `O=C(Cc1cccs1)N1CCOCC1c1ccccc1` (configuration not stated) yielded a cytotoxicity at 10 µM of -6.73%.
In the case of `NC(=O)CCC1CCCN(c2ccc3ccc(F)cc3n2)C1` (configuration not stated), the cytotoxicity at 10 µM is reported as -0.386%.
Work on `COCc1ccccc1C(=O)NCC(O)c1ccccc1F` (configuration not stated) yielded a cytotoxicity at 10 µM of -3.67%.
Work on `Cc1nc2n(n1)CC(NCc1nc(C)c(C)o1)CC2` (configuration not stated) yielded a cytotoxicity at 10 µM of -0.925%.
Work on `COCCOc1ccc(NC(=O)N(CC2CCOC2)C2CC2)cn1` (configuration not stated) yielded a cytotoxicity at 10 µM of -1.29%.
`Cc1ccccc1C1CCN(C(=O)CCNC(=O)C(C)(C)C)C1` (configuration not stated) showed a cytotoxicity at 10 µM of -5.47%.
Molecule `CC(C)(C)OC(=O)NCC1CCN(C(=O)c2ccc(F)cc2F)C1` (configuration not stated) has a cytotoxicity at 10 µM of 11.5%.
Molecule `CS(=O)(=O)N1CCN(Cc2c(O)ccc3oc4c(c23)CCCC4)CC1` has a cytotoxicity at 10 µM of 1.01%.
Work on `NC(=O)C1CN(Cc2c(O)ccc3oc4c(c23)CCCC4)CCO1` (configuration not stated) yielded a cytotoxicity at 10 µM of 4.48%.
With `CC(NC(=O)N(C)Cc1ccc2c(c1)OCCO2)c1nncn1C` (configuration not stated) the cytotoxicity at 10 µM was -2.25%.
Molecule `Cc1cc(NC(=O)NCCc2ccccc2)n(C)n1` has a cytotoxicity at 10 µM of -9.19%.
`Cc1cc(NC(=O)CN2CCc3nn(C)c(=O)cc3C2)no1` showed a cytotoxicity at 10 µM of -5.04%.
`Cc1nn(C)c(N(C)C)c1CNCc1cccnc1N1CCOCC1` showed a cytotoxicity at 10 µM of -141%.
`CC1CCC(NC(=O)Nc2ccc(CC(=O)N(C)C)cc2)CC1` (configuration not stated) showed a cytotoxicity at 10 µM of 3.85%.
Molecule `C1CN(c2nc(C3CC3)ns2)CCO1` has a cytotoxicity at 10 µM of -2.4%.
`CCNC(=O)NC1CCCN(c2ccc(C)cc2)C1=O` (configuration not stated) gave a cytotoxicity at 10 µM of 0.732%.
In the case of `CN(CCO)C(=O)Nc1ccn(-c2cccc(C(F)(F)F)c2)n1`, the cytotoxicity at 10 µM is reported as 4.16%.
`CC(c1ccco1)N(C(=O)c1cc2c([nH]c1=O)CCCC2=O)C1CC1` (configuration not stated) showed a cytotoxicity at 10 µM of -3.21%.
Molecule `CCC(C)n1cnc(S(=O)(=O)N(C)C)c1` (configuration not stated) has a cytotoxicity at 10 µM of -7.07%.
In the case of `CCC(C)n1cnc(S(=O)(=O)N(Cc2cccnc2)C(C)C)c1` (configuration not stated), the cytotoxicity at 10 µM is reported as 0.075%.
In the case of `O=C(CN1CCCc2c(F)cc(Br)cc21)N1CCN(C(=O)C2CC2)CC1`, the cytotoxicity at 10 µM is reported as -5.06%.
Work on `CN(C)S(=O)(=O)N1CCC(OCCCc2ccccc2)C1` (configuration not stated) yielded a cytotoxicity at 10 µM of 0.696%.
Molecule `COCc1noc(Cc2cc(Cl)c3c(c2)OCCCO3)n1` has a cytotoxicity at 10 µM of 0.583%.
`Cc1cc(Cl)c(C)c(S(=O)(=O)N2CCN(Cc3ccncc3)CC2)c1Cl` gave a cytotoxicity at 10 µM of 1.76%.
`CC(C)Oc1cc(N2CCC(C(N)=O)CC2)nc(N)n1` showed a cytotoxicity at 10 µM of 2.96%.
`c1ccc(C2CN(c3ncnc4[nH]cnc34)CCO2)cc1` (configuration not stated) gave a cytotoxicity at 10 µM of 9.42%.
`CN(C)CCNc1cc(-c2ncccc2C(F)(F)F)c2cc[nH]c2n1` showed a cytotoxicity at 10 µM of 7.2%.
`Cc1cccnc1CN1CCN(Cc2ccc(-c3cc[nH]n3)o2)CC1` gave a cytotoxicity at 10 µM of -3.57%.
Work on `Nc1nc2c(c(NCc3ccncc3)n1)CCCC2` yielded a cytotoxicity at 10 µM of 4.56%.
`COc1ccc(CCN)cc1-c1ccc(C(N)=O)cc1` gave a cytotoxicity at 10 µM of 3.23%.
`COc1ccccc1Oc1ncccc1CNC(=O)C(O)C(F)(F)F` (configuration not stated) showed a cytotoxicity at 10 µM of -3.37%.
In the case of `O=C(c1n[nH]c2c1CCC2)N1CCCC1c1nc(-c2ccccc2)no1` (configuration not stated), the cytotoxicity at 10 µM is reported as 6.43%.
Molecule `CCC(CC)n1nc(C)cc1NC(=O)C1CCOC1` (configuration not stated) has a cytotoxicity at 10 µM of -5.15%.
For `CC(C)c1cc(C(=O)N2CCN(c3cccc(C(=O)O)c3)CC2)n(C)n1`, the cytotoxicity at 10 µM was -2.95%.
`CSCC(=O)N[C@H]1CN(CC2CCOCC2)C[C@@H]1c1ccccc1` gave a cytotoxicity at 10 µM of -3.97%.
`Cc1ccccc1-c1noc(C2CC(C(C)C)=NO2)n1` (configuration not stated) gave a cytotoxicity at 10 µM of -14.6%.
For `CNC(=O)C1CCN(C(=O)c2coc(COc3ccc(OC)cc3)n2)C1` (configuration not stated), the cytotoxicity at 10 µM was -1.74%.
In the case of `COc1ccccc1Oc1ncccc1CNC(=O)C1(C)CCCNC1` (configuration not stated), the cytotoxicity at 10 µM is reported as -2.56%.
Work on `O=C(CCc1ccsc1)N1CCC(n2cc(CO)nn2)CC1` yielded a cytotoxicity at 10 µM of -3.37%.
For `O=S1(=O)COCCN1CCOc1ccc(F)cc1`, the cytotoxicity at 10 µM was -0.505%.
For `COc1c(CNC2CCOc3c(Cl)cccc32)c(C(C)C)nn1C` (configuration not stated), the cytotoxicity at 10 µM was 2.25%.
Work on `NC(=O)C1CCN(C(=O)c2ccn(-c3ccc(F)cc3)n2)CC1` yielded a cytotoxicity at 10 µM of -1.34%.
In the case of `Cn1ccc2c(C(=O)N3CCCC(c4nnc[nH]4)C3)cccc21` (configuration not stated), the cytotoxicity at 10 µM is reported as 1.92%.
With `Cc1nn(C)c(N(C)C)c1CNCCCNS(C)(=O)=O` the cytotoxicity at 10 µM was -5.98%.
Molecule `CCCc1n[nH]c(C2CN(CCNS(C)(=O)=O)CCO2)n1` (configuration not stated) has a cytotoxicity at 10 µM of -0.975%.
For `CN1CCC/C1=N\S(=O)(=O)c1ccc(NC(=O)c2ccco2)cc1`, the cytotoxicity at 10 µM was 4.56%.
Molecule `CC(C)c1ccc(C(O)CN2CCN(Cc3nccn3C)CC2)cc1` (configuration not stated) has a cytotoxicity at 10 µM of -38.3%.
With `Cc1nccc(C(=O)N2CCOC(c3nc(C(C)C)n[nH]3)C2)n1` (configuration not stated) the cytotoxicity at 10 µM was -15.7%.
In the case of `CC(=O)Nc1nc(C(=O)NC(C)c2ccc(C#N)cc2)cs1` (configuration not stated), the cytotoxicity at 10 µM is reported as -10.5%.
With `O=C(Cc1cccc2cccnc12)N1CCCN(c2cccnn2)CC1` the cytotoxicity at 10 µM was -5.1%.
`Cc1ncsc1C(=O)N1CCC(Nc2cccnn2)CC1` gave a cytotoxicity at 10 µM of -1.89%.
Work on `CN1CCN(C(=O)Cc2ccc(F)cc2)Cc2cccnc21` yielded a cytotoxicity at 10 µM of 0.0773%.
Work on `CO[C@@H]1CN(S(=O)(=O)c2cn(C)cn2)[C@@H]2CCCO[C@@H]21` yielded a cytotoxicity at 10 µM of -125%.
Work on `CCS(=O)(=O)N1CCC2(CC1)CCn1c(-c3cnn(C)c3)cnc12` yielded a cytotoxicity at 10 µM of -138%.
With `O=C(NCCc1c[nH]c2ccccc12)C1CCC(Cn2cnnn2)CC1` (configuration not stated) the cytotoxicity at 10 µM was -12.7%.
In the case of `CCCn1nccc1NC(=O)CN1CCC[C@H]1CO`, the cytotoxicity at 10 µM is reported as -1.8%.
Work on `O=C(c1ccc(=O)[nH]c1)N1C[C@H]2CC[C@@H](C1)N(Cc1ccccc1)C2` yielded a cytotoxicity at 10 µM of -100%.
`O=C1NCC2=Nc3ccccc3NC(c3ccc(O)cc3)C12` (configuration not stated) gave a cytotoxicity at 10 µM of 3.63%.
For `O=C(C1CCC1)N1C[C@H]2CC[C@@H](C1)N(S(=O)(=O)c1cccnc1)C2`, the cytotoxicity at 10 µM was -3.65%.
